In ChEMBL document CHEMBL5154797 (Eur J Med Chem, 2022):
Activity calls are given as the source filed them. No cut-off for these calls is given here.

Key:
SARS-CoV-2 = assay: Antiviral activity against S-protein based pseudotyped SARS-CoV-2 infected in Huh7 cells measured after 24 hrs by bright-Glo luciferase assay; format: functional, organism-based; conditions: Severe acute respiratory syndrome coronavirus 2, Huh-7, 24 h
Method in brief: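 Serial dilutions from 200 μM were held with pseudotyped SARS-CoV-2 (1.3 × 10^4 TCID50) at 37 °C for 1 h, then mixed with Huh7 cells (2000 cells/well) and incubated 24 h. EC50 was calculated from bioluminescence intensity.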

[1] = Selectivity index, ratio of CC50 for cytotoxicity against golden hamster BSR cells to EC50 for antirabies activity against Rabies virus infected in golden hamster BSR cells; format: toxicity, cell-based; conditions: read-out: Selectivity Index
[2] = Selectivity index, ratio of CC50 for cytotoxicity against human Huh7 cells to EC50 for antiviral activity against S-protein based pseudotyped SARS-CoV-2 infected in Huh7 cells; format: functional
Huh-7 = assay: Cytotoxicity against human HuH-7 cells assessed as reduction in cell viability incubated for 24 hrs by microplate reader assay; format: functional
Lyssavirus rabies [3] = assay: Antirabies activity against rabies CVS infected in golden hamster BSR cells preincubated for 1 hr followed by mixing of cells measured after 24 hrs by inverted fluorescence microscope analysis; format: functional, organism-based
[4] = Cytotoxicity against golden hamster BSR cells assessed as reduction in cell viability incubated for 24 hrs by microplate luminometer method; format: toxicity, cell-based, Mesocricetus auratus; conditions: for CC50: bsr, 24 h; for CC50 at 24 h: BSR cells
Method in brief: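 BSR cells given serial dilutions from 200 μM, with medium in place of virus. After 24 h at 37 °C, viability was read by luminometer and CC50 calculated.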

Lyssavirus rabies [5] = assay: Antirabies activity against rabies CVS infected in golden hamster BSR cells assessed as inhibition of viral growth at 25 uM treated 1 hr post infection measured after 23 hrs by measuring luciferase signal; format: functional, organism-based; conditions: time 24.0 hrs
[6] = Acute toxicity in Kunming mouse assessed as lethal dose administered orally measured after 7 days; conditions: in vivo, 800 mg/kg, route po, time 7 day
Method in brief: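 Female Kunming mice (20.0 ± 1.0 g), 6 per group, randomly assigned. Single oral dose of 0, 200, 400, 600 or 800 mg•kg−1, with ddH2O as control. Body weight, behaviour and survival monitored for 7 days.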

[7] = target: Spike glycoprotein (Severe acute respiratory syndrome coronavirus 2) (UniProt P0DTC2); assay: Binding affinity to SARS-CoV-2 spike protein at 0.16 to 5 uM by SPR analysis; conditions: dose 0.16-5 µM, DDE = dose-dependent effect
Method in brief: (§1)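 Biacore SPR with PBS-P as sample and running buffer. Target protein was amine-coupled to a CM5 chip in sodium acetate pH 4.0. Compound dilution series flowed at 30 μL/min, with 60 s contact and 120 s dissociation. Reference flow cell and blank cycle responses were subtracted.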

Spike glycoprotein = Spike glycoprotein (Severe acute respiratory syndrome coronavirus 2, UniProt P0DTC2); assay: Binding affinity to SARS-CoV-2 spike protein assessed as Kd by SPR analysis
[8] = Binding affinity to rabies recombinant GST-His-tagged G-glycoprotein protein (20 to 459 AA residues) expressed in Escherichia coli BL21 (DE3) cells assessed as Kd treated for 60 secs followed dissociation time of 120 secs by SPR analysis; design: species or system Lyssavirus rabies; method in brief: as §1

| Structure (SMILES) | EC50 (SARS-CoV-2) | selectivity ratio [1] | Selectivity Index [2] | CC50 (Huh-7) | EC50 (Lyssavirus rabies [3]) | CC50 [4] | Activity (Lyssavirus rabies [5]) | LD50 at 168 h [6] | Activity [7] | Kd (Spike glycoprotein) | Kd [8] | CC50 at 24 h [4] |
| --- | --- | --- | --- | --- | --- | --- | --- | --- | --- | --- | --- | --- |
| COc1ccc(Nc2cc3nc4ccccc4n(-c4ccc(Cl)cc4)c-3cc2=N)c(OC)c1 | 16.1 µM | 1 | 1 | 16.6 µM | 35.4 µM | – | – | – | – | – | – | – |
| CCC/N=c1\cc2n(-c3ccc(OC)nc3)c3ccccc3nc-2cc1Nc1ccc(F)cc1 | < 10 µM | 76.4 | – | < 10 µM | 1.4 µM | 107 µM | – | – | – | – | – | – |
| CCC/N=c1\cc2n(-c3ccc(Cl)cc3)c3ccccc3nc-2cc1Nc1ccc(F)cc1 | 10.3 µM | 32.6 | 1.5 | 14.9 µM | 1.67 µM | 54.5 µM | – | – | – | – | – | – |
| COc1ccc(-n2c3c/c(=N\C(C)C)c(Nc4cccc(F)c4)cc-3nc3ccccc32)cn1 | 14.6 µM | 223 | 6.1 | 88.9 µM | 1.45 µM | – | Active | 800 mg/kg | Dde | 2.52 µM | 0.73 µM | – |
| CC(C)/N=c1\cc2n(-c3ccc(Cl)cc3)c3ccccc3nc-2cc1Nc1ccccc1 | 40.9 µM | 21.9 | 3.8 | 154 µM | 8.44 µM | 185 µM | – | – | – | – | – | – |
| CC(C)/N=c1\cc2n(-c3ccccc3)c3ccccc3nc-2cc1Nc1ccc(Cl)cc1 | < 10 µM | 22.4 | >1.6 | 16.1 µM | 1.9 µM | 42.6 µM | – | – | – | – | – | – |
| CCC/N=c1\cc2n(-c3ccccc3)c3ccccc3nc-2cc1Nc1ccccc1 | < 10 µM | 19 | >3.5 | 35.6 µM | 0.76 µM | 14.4 µM | – | – | – | – | – | – |
| COc1ccc(-n2c3c/c(=N\C4CC4)c(Nc4ccc(F)cc4)cc-3nc3ccccc32)cn1 | 33.1 µM | 8.1 | 2.7 | 88.9 µM | 13.2 µM | 107 µM | – | – | – | – | – | – |
| CC(C)/N=c1\cc2n(-c3ccccc3)c3ccccc3nc-2cc1NCc1ccccc1 | < 10 µM | 76.4 | – | < 10 µM | 1.4 µM | 107 µM | – | – | – | – | – | – |
| COc1ccc(Nc2cc3nc4ccccc4n(-c4ccc(Cl)cc4)c-3cc2=N)cc1 | 154 µM | 1 | >1.7 | > 267 µM | 106 µM | – | – | – | – | – | – | – |
| COc1ccc(-n2c3c/c(=N\C4CCC(OC)CC4)c(Nc4ccc(F)cc4)cc-3nc3ccccc32)cn1 (stereo not drawn) | < 10 µM | 33.1 | >5.1 | 51.3 µM | 2.55 µM | 84.4 µM | – | – | – | – | – | – |
| CC(C)/N=c1\cc2n(-c3ccc(Cl)cc3)c3ccccc3nc-2cc1NCc1ccc(Cl)cc1 | 12.4 µM | 123 | 1.3 | 16.1 µM | 0.76 µM | 93.1 µM | – | – | – | – | – | – |
| Clc1ccc(Nc2cc3nc4ccccc4n(-c4ccc(Cl)cc4)c-3c/c2=N\C2CC2)cc1 | 141 µM | 14.2 | >1.9 | > 267 µM | 22.7 µM | – | – | – | – | – | – | – |
| COc1ccc(-n2c3c/c(=N\C(C)C)c(Nc4ccc(Cl)cc4)cc-3nc3ccccc32)cn1 | < 10 µM | 21.3 | >5.1 | 51.3 µM | 5.03 µM | 107 µM | – | – | – | – | – | – |
| CC(C)/N=c1\cc2n(-c3ccccc3)c3ccccc3nc-2cc1Nc1ccccc1 | 17.2 µM | 30.1 | 10.2 | 177 µM | 10.7 µM | – | – | – | – | – | – | 323 µM |
| COc1ccc(-n2c3c/c(=N\C(C)C)c(Nc4ccc(F)cc4)cc-3nc3ccccc32)cn1 | < 10 µM | 229 | >8.9 | 88.9 µM | 1.41 µM | – | Active | 800 mg/kg | – | – | – | 323 µM |
| N=c1cc2n(-c3ccc(Cl)cc3)c3ccccc3nc-2cc1Nc1ccccc1 | < 10 µM | 1.7 | – | < 10 µM | 20.6 µM | 35.4 µM | – | – | – | – | – | – |

| Structure (SMILES) | EC50 (SARS-CoV-2) | selectivity ratio [1] | Selectivity Index [2] | CC50 (Huh-7) | EC50 (Lyssavirus rabies [3]) | CC50 [4] | Activity (Lyssavirus rabies [5]) | LD50 at 168 h [6] | Activity [7] | Kd (Spike glycoprotein) | Kd [8] | CC50 at 24 h [4] |
| --- | --- | --- | --- | --- | --- | --- | --- | --- | --- | --- | --- | --- |
| CC(C)/N=c1\cc2n(-c3ccc(F)cc3)c3ccccc3nc-2cc1Nc1ccc(F)cc1 | 81.1 µM | 134 | 3.3 | 267 µM | 2.29 µM | – | – | – | – | – | – | 314 µM |
| CCC/N=c1\cc2n(-c3ccc(Cl)cc3)c3ccccc3nc-2cc1Nc1ccc(Cl)cc1 | 39.3 µM | 13 | 2.7 | 107 µM | 24.9 µM | – | – | – | – | – | – | 323 µM |
| N=c1cc2n(-c3ccccc3)c3ccccc3nc-2cc1NCc1ccccc1 | – | 1 | – | – | 35.4 µM | – | – | – | – | – | – | 35.4 µM |
| COc1ccc(Nc2cc3nc4ccccc4n(-c4ccc(Cl)cc4)c-3c/c2=N\C(C)C)cc1 | 16.6 µM | 19 | 5.4 | 88.9 µM | 6.86 µM | 130 µM | – | – | – | – | – | – |
| CC(C)/N=c1\cc2n(-c3ccc(Cl)cc3)c3ccccc3nc-2cc1Nc1ccc(F)cc1 | 14.5 µM | 61.7 | 2.8 | 40.6 µM | 4.56 µM | – | – | – | – | – | – | 281 µM |
| N=c1cc2n(-c3ccc(Cl)cc3)c3ccccc3nc-2cc1Nc1ccc(Cl)cc1 | – | 1.7 | – | – | 20.6 µM | 35.4 µM | – | – | – | – | – | – |
| Fc1ccc(Nc2cc3nc4ccccc4n(-c4ccc(Cl)cc4)c-3c/c2=N\C2CC2)cc1 | 13.5 µM | 47.1 | 1.2 | 16.7 µM | 6.86 µM | – | – | – | – | – | – | – |
| COc1ccc(Nc2cc3nc4ccccc4n(-c4ccc(Cl)cc4)c-3c/c2=N\C(C)C)c(OC)c1 | < 10 µM | 17.6 | >1.3 | 13.5 µM | 6.86 µM | 120 µM | – | – | – | – | – | – |
| CC(C)/N=c1\cc2n(-c3ccc(Cl)cc3)c3ccccc3nc-2cc1Nc1ccc(OC(F)(F)F)cc1 | 9.98 µM | 182 | 3.8 | 38.4 µM | 1.77 µM | – | – | – | – | – | – | – |
| CC(C)/N=c1\cc2n(-c3ccccc3)c3ccccc3nc-2cc1NCc1ccc(F)cc1 | < 10 µM | 9.1 | >2.9 | 29.6 µM | 1.9 µM | 17.3 µM | – | – | – | – | – | – |
| CC(C)/N=c1\cc2n(-c3ccc(F)cc3)c3ccccc3nc-2cc1Nc1ccc(Cl)cc1 | 29.6 µM | 55.6 | 0.6 | 17 µM | 4.02 µM | – | – | – | – | – | – | 223 µM |
| COc1ccc(Nc2cc3nc4ccccc4n(-c4ccc(Cl)cc4)c-3c/c2=N\C(C)C)cn1 | 153 µM | 15.5 | >1.7 | > 267 µM | 2.29 µM | 35.4 µM | – | – | – | – | – | – |
| CC(C)/N=c1\cc2n(-c3ccc(Cl)cc3)c3ccccc3nc-2cc1Nc1ccc(Cl)cc1 [CLOFAZIMINE] | 10 µM | – | – | 44.7 µM | 2.28 µM | – | – | – | – | – | 0.28 µM | 323 µM |
| COc1ccc(Nc2cc3nc4ccccc4n(-c4ccccc4)c-3c/c2=N\C(C)C)cn1 | 13.5 µM | 21.2 | 1.7 | 22.7 µM | 5.03 µM | 107 µM | – | – | – | – | – | – |
| COc1ccc(Nc2cc3nc4ccccc4n(-c4ccc(OC)nc4)c-3c/c2=N\C(C)C)cc1 | < 10 µM | 24.5 | >1.7 | 17.1 µM | 13.2 µM | – | – | – | – | – | – | 323 µM |
| COc1ccc(-n2c3c/c(=N\C(C)C)c(Nc4ccccc4)cc-3nc3ccccc32)cn1 | < 10 µM | 26.3 | – | < 10 µM | 12.3 µM | – | – | – | – | – | – | 323 µM |
